# APJ agonist: APJ receptor agonism. CHO-K1 APJ PathHunter beta-arrestin, luminescence; 0% DMSO wells, 100% apelin. P35414. 0.11% of 330,000 active. activation, % at 20 µM;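 active = activation more than six SD over the plate average, tested at 20 µM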
# Target sequence (P35414 whole entry, looked up): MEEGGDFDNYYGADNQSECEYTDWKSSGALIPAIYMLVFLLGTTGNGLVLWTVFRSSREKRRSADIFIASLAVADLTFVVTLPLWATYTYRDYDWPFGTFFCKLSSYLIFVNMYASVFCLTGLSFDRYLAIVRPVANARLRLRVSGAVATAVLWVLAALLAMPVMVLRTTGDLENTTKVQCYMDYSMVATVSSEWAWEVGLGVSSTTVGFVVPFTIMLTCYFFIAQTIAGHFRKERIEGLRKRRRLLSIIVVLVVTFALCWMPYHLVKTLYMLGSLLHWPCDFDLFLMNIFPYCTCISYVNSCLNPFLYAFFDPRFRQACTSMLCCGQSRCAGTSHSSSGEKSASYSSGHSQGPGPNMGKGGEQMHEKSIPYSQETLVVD
#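 Incubation: overnight seeding, 90 min compound at 25 °C, 1 h detection; test system: PathHunter CHO-K1 APJ (AGTRL-1) beta-arrestin reporter cells; amount: 1000 cells/well; doses: one dose, 20 µM compound, 1% DMSO; measured by: beta-gal luminescence; measure: agonist-driven arrestin binding to APJ; benchmarks: negative DMSO alone, positive Apelin-13 at 10 nM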
# CXCR6 inh: blocks human CXCR6 beta-arrestin recruitment | 0.36% of 360,000 active | inhibition, % at 20 µM | AID 602244 | CHO-K1 PathHunter CXCR6 beta-arrestin, luminescence; in the data active = inhibition above about 34%, passing the limit was not always enough;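 also: antagonist mode with CXCL16 agonist at 10 nM final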
# EBI2 block: antagonists of human EBI2 receptor. AID 651636. 0.81% of 360,000 active. inhibition, % at 5 µM. EBI2 beta-arrestin recruitment, luminescence, 7a,25-OHC stimulated. P32249; in the data active = inhibition above about 38%;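 also: enzyme fragment complementation signal reports receptor beta-arrestin coupling in cells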
# m5-HT2A agonist: mouse HTR2A agonism via beta-arrestin recruitment; activation, % at 7.6 µM; P35363; CHO-K1 mHTR2A beta-arrestin complementation, luminescence; percent of 30 µM serotonin response; 0.66% of 360,000 active;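 active = activation above a run cutoff, the mean activation of all tested compounds plus 3 SD, cut at about 14% in these data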
# APJ antagonist: antagonists of human APJ apelin receptor; AID 2521; inhibition, % at 20 µM; CHO-K1 APJ beta-arrestin complementation, luminescence; 0.32% of 330,000 active;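 active = inhibition above about 40% at 20 µM, limit read from the data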;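 also: cells challenged with 10 nM apelin-13 agonist together with compound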
# CCR6 antag: CCR6 (human) receptor antagonism | CHO-K1 CCR6 PathHunter beta-arrestin, luminescence, CCL20-stimulated | inhibition, % at 20 µM | 0.49% of 340,000 active | AID 493098;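 active = compounds whose inhibition of the agonist-driven luminescence signal at 20 µM reaches about 50%, limit read from the data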;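 also: cells stimulated with CCL20 at 14 nM final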
# APJ ag conf: confirmation of human APJ apelin receptor agonists. shares compounds with APJ agonist. CHO-K1 APJ PathHunter beta-arrestin, luminescence. activation, % at 20 µM. 10% of 310 active;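 active = activation above 40%, taking the highest of four retests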
# Numbers stand for hits; 0 = inactive; - = not tested or not shown. Only some compounds are listed: those with a hit (about 2.1% of all), similar ones and a draw of the others.
SMILES,APJ agonist,CXCR6 inh,EBI2 block,m5-HT2A agonist,APJ antagonist,CCR6 antag,APJ ag conf
CCCC(=O)N1CCN(c2ccc(NC(=O)c3cc4ccccc4o3)cc2Cl)CC1,29.7,0,0,0,0,0,0
COC(=O)C1=C(CN2CCc3ccccc32)NC(=O)NC1c1cc(C)ccc1C (stereo not drawn),39,0,0,0,0,0,0
CCCCN(C)CCn1c(=S)[nH]c2cc(OCC)c(OCC)cc2c1=O,54.0,0,0,0,0,0,0
CC(=O)N1CCC(C(=O)c2ccc(Cl)cc2)CC1,0,0,0,0,0,0,-
COc1ccccc1N=c1c2c([N+](=O)[O-])cc([N+](=O)[O-])cc2n(O)n1-c1ccccc1OC,15.2,-,-,-,0,-,0
Cc1ccc(NC(=O)CCS(=O)(=O)c2ccc3nc(C)sc3c2)c(C)c1,-,0,0,0,-,-,-
COc1ccc(S(=O)(=O)N2CCC(Cc3ccccc3)CC2)cc1NC(C)=O,0,0,0,0,0,0,-
C=CCSc1nc(O)c(CC)c(=O)n1C(C)CC (stereo not drawn),76,0,0,0,0,0,49
CCc1ccc2nc(N(CCCN(C)C)C(=O)c3ccc(S(=O)(=O)N4CCc5ccccc5C4)cc3)sc2c1,59.5,0,0,0,0,0,0
CC(=O)c1c(C)[nH]c(C(=O)OCc2cc(-c3ccco3)on2)c1C,12.9,0,0,0,0,0,0
CCOC(=O)c1ccc(NC(=O)c2cccc(S(=O)(=O)N3CCOCC3)c2)cc1,13.7,0,0,0,0,0,0
CCC(C)NC(=O)C1(O)c2cc(Br)ccc2NC(=O)N1c1cccc(OC)c1 (stereo not drawn),0,0,0,0,0,0,-
NC(=O)CSc1nnc(NC(=O)c2ccc(S(=O)(=O)N3CCCCC3)cc2)s1,0,0,0,0,0,0,-
CC(C)Oc1cccc(C2NC(=O)c3ccccc3O2)c1 (stereo not drawn),0,0,0,0,0,0,-
CCn1c(=O)c(=O)[nH]c2cc(C(=O)NCc3ccc(F)cc3)ccc21,0,0,0,0,0,0,-
CSc1ccc(CCNC(=O)CCc2nnc3ccc(N4CCOCC4)nn23)cc1,0,0,0,0,0,0,-
Cc1c2ccccc2c(C)c2c1ccc1ccccc12,41,0,0,0,0,0,0
COc1ccccc1-n1c(SC)nc(O)cc1=O,65.8,0,0,0,0,0,88.4
CCOC(=O)C1=C(O)/C(=C/c2ccc(OCC(=O)O)c(OCC)c2)SC1=Nc1ccc(OC)cc1,0,0,0,0,0,0,-
COc1cc(S(=O)(=O)N2CCOCC2)cc(C(=O)OCC(=O)NC2CCCCC2)c1OC,0,0,0,0,0,0,-
C#CCOCCOCCOCCNc1nc(N2CCN(C(=O)CCCCCCCCCCNC(=O)[C@H]([C@@H](C)CC)n3cc(CCCCCN)nn3)CC2)nc(N2CCN(C(=O)CCCCCCCCCCNC(=O)[C@H]([C@@H](C)CC)n3cc(CCCCN=C(N)N)nn3)CC2)n1,51.0,0,0,15.6,0,-,0
Cc1ccc(CNC(=S)N2CCOCC2)cc1,0,0,0,0,0,0,-
COc1ccc2cc(C3=CCCCC3)ncc2c1,0,0,0,0,0,0,-
CCOCCn1c(SCc2ccccc2)nc2c1c(=O)[nH]c(=O)n2C,0,0,0,0,0,0,-
CCOC(=O)c1c(C)[nH]c(C(=O)OCC(=O)N(CC(C)C)c2c(N)n(Cc3ccccc3)c(=O)[nH]c2=O)c1C,0,0,0,0,0,0,-
SMILES,APJ agonist,CXCR6 inh,EBI2 block,m5-HT2A agonist,APJ antagonist,CCR6 antag,APJ ag conf
CC1=NOC(=O)/C1=C\c1ccc(-c2cc(Cl)ccc2Cl)o1,66,57,0,0,0,74,0
O=C(Nc1ccc(N2CCN(C(=O)c3cccs3)CC2)cc1)c1ccc([N+](=O)[O-])o1,29,0,0,0,0,-,0
CCOC(=O)C1=C(COC(=O)Cc2c(F)cccc2Cl)NC(=O)NC1C (stereo not drawn),0,0,0,0,0,0,-
CCCC(=O)Nc1nn(CC(C)C)c2nc3cc(C)ccc3cc12,0,0,0,0,0,0,-
COc1ccc(Cl)cc1S(=O)(=O)NC(C)C(=O)NCCN1CCOCC1 (stereo not drawn),-,0,0,0,-,0,-
O=C(O)CCCN1C(=O)/C(=C\c2ccco2)SC1=S,-,0,0,0,-,0,-
N/C(=N\OC(=O)c1cccc(F)c1)c1cccc([N+](=O)[O-])c1,15.3,0,0,0,0,0,0
N/C(=N/OC(=O)c1cccc([N+](=O)[O-])c1)c1cccc([N+](=O)[O-])c1,25.9,0,0,0,0,0,0
COc1cc(-c2cc(=O)c3c(O)c(OC)c(OC)c(O)c3o2)ccc1O,28.5,0,0,0,0,0,0
CC[C@@H]1C=C(C(=O)O)[C@H](c2ccc(C)cc2)N1S(=O)(=O)c1ccc(C)cc1,0,0,0,0,0,0,-
CC(=O)c1c(C)[nH]c(C(=O)OCc2cccc(Cl)c2)c1C,0,0,0,0,0,0,-
C#CCOCCOCCOCCNc1nc(N2CCN(C(=O)CCCCCCCCCCNC(=O)[C@H]([C@@H](C)CC)n3cc(CCCCN=C(N)N)nn3)CC2)nc(N2CCN(C(=O)CCCCCCCCCCNC(=O)[C@H](CCCCN)n3cc(C)nn3)CC2)n1,83,-,-,-,40,0,0
COc1ccc(C(CNC(=O)c2ccc(S(=O)(=O)Nc3ccccc3OC)cc2)N2CCCC2)cc1 (stereo not drawn),-,0,0,0,-,0,-
O=C(Nc1ccc(N2CCN(C(=O)c3ccco3)CC2)c(Cl)c1)c1cc2ccccc2o1,16.8,0,0,0,0,0,0
NC(=O)C1CCN(C(=O)c2cc3ccccn3n2)CC1,0,0,0,0,0,0,-
O=C(COc1ccccc1[N+](=O)[O-])Nc1ccc(N2CCN(C(=O)c3cccs3)CC2)cc1,16,0,0,0,0,0,0
O=C1C=C(c2ccc3c(c2)OCO3)C[C@@H](c2ccc(F)cc2)C1,0,0,0,0,0,0,-
Cc1ccc(C(=O)N2CCN(c3ncnc4c3cnn4-c3ccccc3)CC2)cc1,32,0,0,0,0,-,0
Cc1ccc(C)c(OCCC(=O)NCCc2ccc(F)cc2)c1,0,0,0,0,0,0,-
CCCS(=O)(=O)NC(=O)C1(C)CCCN(C(=O)c2c(-c3ccccc3)noc2C)C1 (stereo not drawn),-,0,0,0,-,-,-
CCOc1cccc(C(=O)Nc2ccc(NC(=O)c3cc4ccccc4o3)c(OC)c2)c1,20.2,0,0,0,0,0,0
CC(=O)c1c(C)[nH]c(C(=O)OCC(=O)Nc2cc(Cl)ccc2[N+](=O)[O-])c1C,17,0,0,0,0,0,0
